# Test results from ChEMBL document CHEMBL5678798 (Clin Cancer Res, 2009).
# The source made the active and inactive calls. The rule behind the calls is not given here.
# Columns and labels:
# [1] = Antiproliferative activity against human TC71 cells assessed as reduction in cell viability after 72 hrs by CellTiter-Glo assay; format: functional, cell-based; conditions: TC-71, 72 h
# Method in brief: (§1)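 Cells seeded in 96-well plates, left overnight at 37°C, then exposed to a range of test concentrations for 72 h. Viability read by CellTiter-Glo luminescence; IC50 from four-parameter curve fit. Lines kept at 37°C, 5% CO2, in recommended growth medium.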
# MHH-ES-1 = experiment: Antiproliferative activity against human MHH-ES-1 cells assessed as reduction in cell viability after 72 hrs by CellTiter-Glo assay; format: functional, cell-based; conditions: MHH-ES-1, 72 h; method in brief: as §1
# MDA-MB-468 = experiment: Antiproliferative activity against human MDA-MB-468 cells assessed as reduction in cell viability after 72 hrs by CellTiter-Glo assay; format: functional, cell-based; conditions: MDA-MB-468, 72 h; method in brief: as §1
# SU-DHL-1 = experiment: Antiproliferative activity against human SU-DHL-1 cells assessed as reduction in cell viability after 72 hrs by CellTiter-Glo assay; format: functional, cell-based; conditions: SU-DHL-1, 72 h; method in brief: as §1
# [2] = Cytotoxicity against HUVEC cells assessed as reduction in cell viability after 72 hrs by CellTiter-Glo assay; format: toxicity, cell-based; conditions: human; method in brief: as §1
# MCF7 = experiment: Induction of cell cycle arrest in human MCF7 cells assessed as increase in cells accumulation at G1 phase at 0.03 to 10 uM incubated for 24 to 48 hrs by propidium iodide staining based flow cytometric analysis; format: functional; conditions: dose 0.03-10 µM, time lower 24.0 hrs, time upper […]
# Method in brief: (§2)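 COLO 205, MCF-7 or NCI-H929 cells seeded in 96-well plates overnight at 37°C, then exposed to DMSO or increasing compound concentrations for 24 or 48 h. Fixed and stained with propidium iodide (Vindelov method), then analysed by flow cytometry for sub-G1, G1, S and G2-M fractions. Experiment repeated twice.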
# NCI-H929 = experiment: Induction of cell cycle arrest in human NCI-H929 cells assessed as increase in cells accumulation at G1 phase at 0.03 to 10 uM incubated for 24 to 48 hrs by propidium iodide staining based flow cytometric analysis; format: functional; conditions: dose 0.03-10 µM, time lower 24.0 hrs, time upper […]; method in brief: as §2
# COLO 205 = experiment: Induction of cell cycle arrest in human COLO 205 cells assessed as cells accumulation at G2 phase at 1 umol/L incubated for 48 hrs by propidium iodide staining based flow cytometric analysis (reference value: 22%); format: functional; conditions: dose 1 µmol/L, at 1 µM; method in brief: as §2
# [3] = In vivo inhibition of IGF1R in mouse NIH-3T3/LISN cells implanted in IGF1-stimulated nu/nu CD-1 mouse assessed as reduction in IGF1R phosphorylation at 30 mg/kg, po pretreated for 4 hrs followed by IGF1 stimulation and measured after 10 min by […] relative to control; format: functional; conditions: 4.167 h, time 250 min
# Method in brief: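 Female nu/nu CD-1 mice, three per group, bearing ~500 mm3 tumors, given one oral dose of compound or vehicle. At 4 h, 10 µg hIGF-I i.v. via tail vein; saline controls. Tumor and blood taken 10 min later. Tumor lysates in RIPA captured on anti-IGF-IR plates and probed with europium anti-phosphotyrosine. Phospho/total IGF-IR expressed as % of ligand-stimulated control. Blood levels by LC-MS/MS.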
# Aurora kinase A = Aurora kinase A (Homo sapiens, UniProt O14965); experiment: Inhibition of Aurora A (unknown origin)
# Method in brief: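 In-house kinase panel assay with conditions developed and optimized for this kinase. Aurora A was assayed in the presence of its accessory protein TPX2. IC50 was determined.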
# Aurora kinase B = Aurora kinase B (Homo sapiens, UniProt Q96GD4); experiment: Inhibition of Aurora B (unknown origin)
# [4] = target: Receptor tyrosine-protein kinase erbB-2 (Homo sapiens, UniProt P04626); experiment: Inhibition of ErbB2 (unknown origin)
# [5] = target: Mitogen-activated protein kinase 14 (Homo sapiens, UniProt Q16539); experiment: Inhibition of P38alpha (unknown origin)
# [6] = target: Phosphatidylinositol 4,5-bisphosphate 3-kinase catalytic subunit delta isoform (Homo sapiens, UniProt O00329); experiment: Inhibition of PI3Kdelta (unknown origin)
# [7] = target: Ribosomal protein S6 kinase alpha-1 (Homo sapiens, UniProt Q15418); experiment: Inhibition of RSK1 (unknown origin)
# [8] = target: Death-associated protein kinase 2 (Homo sapiens) (UniProt Q9UIK4); experiment: Inhibition of N-terminal GST-tagged recombinant human full length DAPK2 expressed in baculovirus infected Sf21 cells at 0.3 uM by filter binding assay relative to control
# Method in brief: (§3)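 Outsourced single-concentration screen in a commercial panel of 233 protein kinases, run as radiometric filter-binding activity assays. Test agent was tested at 0.3 or 3 µmol/L, as given in each line, from a 10 mmol/L DMSO stock. Activity is expressed as percent inhibition relative to control.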
# [9] = target: Protein-tyrosine kinase 2-beta (Homo sapiens) (UniProt Q14289); experiment: Inhibition of N-Terminal His6-tagged recombinant full-length human Pyk2 expressed in baculovirus infected Sf21 cells at 0.3 uM by filter binding assay relative to control
# Method in brief: (§4)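 KinaseProfiler panel of 233 kinases: radiometric filter-binding activity assays with compound at 0.3 or 3 µmol/L. Read-out is percent inhibition.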
# [10] = target: BDNF/NT-3 growth factors receptor (Homo sapiens) (UniProt Q16620); experiment: Inhibition of N-terminal His6 tagged recombinant human TrkB (455 to end residues) expressed in baculovirus infected Sf21 cells at 0.3 uM by filter binding assay relative to control; method in brief: as §3
# [11] = target: Testis-specific serine/threonine-protein kinase 1 (Homo sapiens) (UniProt Q9BXA7); experiment: Inhibition of 6His-tagged recombinant human full length TSSK1 expressed in baculovirus infected Sf21 cells at 0.3 uM by filter binding assay relative to control; method in brief: as §4
# [12] = Inhibition of N-terminal His6-tagged recombinant full-length human CDK5/N-terminal GST-tagged recombinant full-length human p35 expressed in baculovirus infected Sf21 cells at 3 uM by filter binding assay relative to control; conditions: condition cancer; method in brief: as §3
# [13] = target: Serine/threonine-protein kinase tousled-like 2 (Homo sapiens) (UniProt Q86UE8); experiment: Inhibition of N-terminal 6His-tagged recombinant human TLK2 (388 to end residues) expressed in baculovirus infected Sf21 cells at 3 uM by filter binding assay relative to control; method in brief: as §3
# [14] = target: Tyrosine-protein kinase HCK (Homo sapiens, UniProt P08631); experiment: Inhibition of N-terminal 6His-tagged recombinant human Hck (230 to 497 residues) expressed in baculovirus infected Sf21 cells by filter binding assay
# [15] = target: PAS domain-containing serine/threonine-protein kinase (Homo sapiens, UniProt Q96RG2); experiment: Inhibition of human PASK by filter binding assay
# [16] = target: Tyrosine-protein kinase FRK (Homo sapiens, UniProt P42685); experiment: Inhibition of N-terminal 6His-tagged recombinant human PTK5 (218 to end residues) expressed in baculovirus infected Sf21 cells by filter binding assay
# [17] = target: Serine/threonine-protein kinase D2 (PRKD2) (Homo sapiens) (UniProt Q9BZL6); experiment: Inhibition of N-terminal His6 tagged, recombinant full-length human PKD2 expressed in Sf21 cells at 0.3 uM by filter binding assay relative to control
# Sequence of Serine/threonine-protein kinase tousled-like 2 (Homo sapiens) (Q86UE8 whole entry, looked up, the tested form may be a part): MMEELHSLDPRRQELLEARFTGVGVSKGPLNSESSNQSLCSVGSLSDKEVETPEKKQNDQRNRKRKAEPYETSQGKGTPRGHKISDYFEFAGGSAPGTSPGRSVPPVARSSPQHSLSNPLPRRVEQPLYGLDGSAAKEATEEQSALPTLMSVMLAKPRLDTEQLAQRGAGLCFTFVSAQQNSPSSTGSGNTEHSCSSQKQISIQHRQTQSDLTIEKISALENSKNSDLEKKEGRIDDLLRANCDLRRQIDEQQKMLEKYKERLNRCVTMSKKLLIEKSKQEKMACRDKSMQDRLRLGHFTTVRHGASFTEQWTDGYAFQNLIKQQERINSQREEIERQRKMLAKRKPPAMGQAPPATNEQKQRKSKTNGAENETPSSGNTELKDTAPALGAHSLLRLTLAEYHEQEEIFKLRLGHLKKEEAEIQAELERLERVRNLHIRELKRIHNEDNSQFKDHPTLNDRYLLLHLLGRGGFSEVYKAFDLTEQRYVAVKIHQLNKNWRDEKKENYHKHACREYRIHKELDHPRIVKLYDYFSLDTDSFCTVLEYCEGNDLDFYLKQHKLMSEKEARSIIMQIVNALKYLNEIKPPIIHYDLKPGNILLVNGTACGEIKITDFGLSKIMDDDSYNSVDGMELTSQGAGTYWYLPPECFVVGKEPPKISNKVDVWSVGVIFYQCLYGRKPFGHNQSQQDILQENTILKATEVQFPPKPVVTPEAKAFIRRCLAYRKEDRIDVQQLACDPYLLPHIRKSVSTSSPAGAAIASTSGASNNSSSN
# Sequence of Mitogen-activated protein kinase 14 (Q16539 whole entry, canonical isoform): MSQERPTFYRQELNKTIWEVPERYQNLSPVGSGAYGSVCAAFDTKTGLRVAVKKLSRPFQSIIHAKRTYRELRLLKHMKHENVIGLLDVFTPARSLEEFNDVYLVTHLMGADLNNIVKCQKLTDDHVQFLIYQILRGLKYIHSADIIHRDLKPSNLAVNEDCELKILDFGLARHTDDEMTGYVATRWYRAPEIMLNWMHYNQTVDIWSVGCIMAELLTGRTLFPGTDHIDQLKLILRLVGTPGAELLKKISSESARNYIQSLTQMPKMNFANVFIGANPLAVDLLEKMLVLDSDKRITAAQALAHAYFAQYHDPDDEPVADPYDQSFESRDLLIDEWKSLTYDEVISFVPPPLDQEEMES
# Sequence of Tyrosine-protein kinase FRK (P42685 whole entry): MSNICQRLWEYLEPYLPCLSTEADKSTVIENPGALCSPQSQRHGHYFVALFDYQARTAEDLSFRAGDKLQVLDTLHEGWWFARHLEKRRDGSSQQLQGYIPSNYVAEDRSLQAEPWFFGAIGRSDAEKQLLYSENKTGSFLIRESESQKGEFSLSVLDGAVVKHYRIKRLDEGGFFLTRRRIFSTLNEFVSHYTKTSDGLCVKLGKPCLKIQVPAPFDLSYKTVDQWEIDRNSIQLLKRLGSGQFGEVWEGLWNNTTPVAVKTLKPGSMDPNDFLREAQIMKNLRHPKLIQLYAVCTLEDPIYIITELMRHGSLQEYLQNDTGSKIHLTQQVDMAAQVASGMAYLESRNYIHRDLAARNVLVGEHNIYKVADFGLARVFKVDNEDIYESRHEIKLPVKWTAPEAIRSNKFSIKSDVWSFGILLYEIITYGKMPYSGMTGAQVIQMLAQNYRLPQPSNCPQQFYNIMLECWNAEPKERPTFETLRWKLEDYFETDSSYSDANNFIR
# Sequence of Ribosomal protein S6 kinase alpha-1 (Q15418 whole entry): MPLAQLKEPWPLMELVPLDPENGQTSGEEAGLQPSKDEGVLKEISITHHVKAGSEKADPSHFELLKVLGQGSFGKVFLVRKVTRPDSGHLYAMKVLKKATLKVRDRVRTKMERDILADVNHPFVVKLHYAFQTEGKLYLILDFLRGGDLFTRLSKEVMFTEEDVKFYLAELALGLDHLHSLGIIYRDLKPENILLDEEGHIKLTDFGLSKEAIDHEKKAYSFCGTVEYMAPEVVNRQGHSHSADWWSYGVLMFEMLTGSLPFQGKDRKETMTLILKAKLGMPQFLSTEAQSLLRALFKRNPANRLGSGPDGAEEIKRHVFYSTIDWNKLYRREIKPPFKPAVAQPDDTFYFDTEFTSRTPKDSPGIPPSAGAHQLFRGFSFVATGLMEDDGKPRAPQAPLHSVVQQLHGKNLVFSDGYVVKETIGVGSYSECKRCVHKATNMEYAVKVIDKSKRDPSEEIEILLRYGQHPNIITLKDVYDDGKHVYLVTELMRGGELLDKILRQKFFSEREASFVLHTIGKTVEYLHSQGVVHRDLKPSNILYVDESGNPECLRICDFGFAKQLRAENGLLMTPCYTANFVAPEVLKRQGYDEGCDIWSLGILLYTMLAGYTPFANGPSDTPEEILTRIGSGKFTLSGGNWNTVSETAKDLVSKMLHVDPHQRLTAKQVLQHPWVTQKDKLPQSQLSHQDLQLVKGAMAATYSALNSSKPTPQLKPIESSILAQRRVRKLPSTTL
# Sequence of Aurora kinase A (O14965 whole entry): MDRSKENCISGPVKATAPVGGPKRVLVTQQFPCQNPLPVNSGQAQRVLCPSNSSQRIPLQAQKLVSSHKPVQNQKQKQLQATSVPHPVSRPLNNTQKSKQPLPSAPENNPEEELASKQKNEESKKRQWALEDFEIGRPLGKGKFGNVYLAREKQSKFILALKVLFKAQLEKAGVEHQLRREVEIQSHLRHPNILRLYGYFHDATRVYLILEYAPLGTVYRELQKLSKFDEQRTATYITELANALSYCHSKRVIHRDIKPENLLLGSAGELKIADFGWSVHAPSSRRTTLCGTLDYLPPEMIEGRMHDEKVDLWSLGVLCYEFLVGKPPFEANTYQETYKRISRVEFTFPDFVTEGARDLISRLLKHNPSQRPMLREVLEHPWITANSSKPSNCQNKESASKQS
# Sequence of Tyrosine-protein kinase HCK (P08631 whole entry, the tested form may be a part): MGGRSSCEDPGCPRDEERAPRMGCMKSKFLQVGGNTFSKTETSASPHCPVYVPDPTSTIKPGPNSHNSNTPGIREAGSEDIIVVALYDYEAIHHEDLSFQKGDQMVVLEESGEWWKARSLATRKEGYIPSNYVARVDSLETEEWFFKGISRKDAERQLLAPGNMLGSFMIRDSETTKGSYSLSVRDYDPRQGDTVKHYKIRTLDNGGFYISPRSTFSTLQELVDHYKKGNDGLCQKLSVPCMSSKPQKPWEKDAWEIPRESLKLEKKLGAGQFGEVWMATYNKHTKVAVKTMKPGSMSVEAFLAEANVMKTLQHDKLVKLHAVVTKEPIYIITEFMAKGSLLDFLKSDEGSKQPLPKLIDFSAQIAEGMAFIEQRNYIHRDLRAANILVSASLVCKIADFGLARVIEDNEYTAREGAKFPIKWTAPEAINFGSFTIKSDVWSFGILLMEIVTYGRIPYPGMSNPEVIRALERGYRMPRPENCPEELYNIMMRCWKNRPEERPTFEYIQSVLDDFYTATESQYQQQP
# Sequence of Phosphatidylinositol 4,5-bisphosphate 3-kinase catalytic subunit delta isoform (O00329 whole entry, canonical isoform): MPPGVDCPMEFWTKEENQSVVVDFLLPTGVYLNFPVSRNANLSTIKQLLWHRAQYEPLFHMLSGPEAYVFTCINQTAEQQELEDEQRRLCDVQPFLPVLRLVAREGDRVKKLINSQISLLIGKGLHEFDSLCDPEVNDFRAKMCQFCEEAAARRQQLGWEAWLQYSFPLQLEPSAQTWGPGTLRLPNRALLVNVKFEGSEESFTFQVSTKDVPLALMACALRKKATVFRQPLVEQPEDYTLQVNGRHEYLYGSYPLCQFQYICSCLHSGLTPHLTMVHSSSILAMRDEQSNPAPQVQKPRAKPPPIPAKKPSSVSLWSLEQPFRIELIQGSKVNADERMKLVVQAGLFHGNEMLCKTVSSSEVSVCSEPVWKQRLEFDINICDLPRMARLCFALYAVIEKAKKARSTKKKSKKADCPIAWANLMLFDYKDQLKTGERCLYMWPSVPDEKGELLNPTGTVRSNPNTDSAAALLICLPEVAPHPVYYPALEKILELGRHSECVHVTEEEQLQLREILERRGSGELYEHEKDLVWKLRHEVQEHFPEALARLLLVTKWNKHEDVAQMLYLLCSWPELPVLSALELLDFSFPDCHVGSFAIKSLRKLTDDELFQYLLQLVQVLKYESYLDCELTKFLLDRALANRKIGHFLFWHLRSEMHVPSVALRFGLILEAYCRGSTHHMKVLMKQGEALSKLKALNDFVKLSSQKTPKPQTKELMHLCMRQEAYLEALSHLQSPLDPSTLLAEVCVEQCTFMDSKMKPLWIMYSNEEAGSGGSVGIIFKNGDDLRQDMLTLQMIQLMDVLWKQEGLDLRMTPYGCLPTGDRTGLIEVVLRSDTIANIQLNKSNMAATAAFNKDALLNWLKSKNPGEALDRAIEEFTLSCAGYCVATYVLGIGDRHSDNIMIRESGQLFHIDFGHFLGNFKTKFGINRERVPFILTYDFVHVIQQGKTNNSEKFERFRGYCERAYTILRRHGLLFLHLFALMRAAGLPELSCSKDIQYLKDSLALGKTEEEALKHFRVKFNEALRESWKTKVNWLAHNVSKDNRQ
# Sequence of Aurora kinase B (Q96GD4 whole entry): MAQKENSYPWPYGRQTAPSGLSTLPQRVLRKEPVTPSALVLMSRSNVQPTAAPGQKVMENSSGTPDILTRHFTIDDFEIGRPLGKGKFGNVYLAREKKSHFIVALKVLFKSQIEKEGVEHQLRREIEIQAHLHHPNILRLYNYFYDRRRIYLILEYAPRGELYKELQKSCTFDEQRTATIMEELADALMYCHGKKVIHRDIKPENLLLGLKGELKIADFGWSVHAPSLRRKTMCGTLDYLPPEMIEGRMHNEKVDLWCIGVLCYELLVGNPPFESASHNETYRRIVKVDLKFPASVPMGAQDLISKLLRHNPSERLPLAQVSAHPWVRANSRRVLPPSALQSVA
structure (smiles),measurement,setting,value
CCc1cc(Nc2nccc(-c3c(-c4ccc(OC)c(C(=O)Nc5c(F)cccc5F)c4)nc4ccccn34)n2)c(OC)cc1N1CCC(N2CCN(S(C)(=O)=O)CC2)CC1,IC50,[1],0.035 µM
same,IC50,MHH-ES-1,> 30 µM
same,IC50,MDA-MB-468,> 20 µM
same,IC50,SU-DHL-1,> 30 µM
same,IC50 at 72 h,[2],> 20 µM
same,Activity,MCF7,Active
same,Activity,NCI-H929,Active
same,Activity,COLO 205,12%
same,inhibition in vivo at 30 mg/kg,[3],99%
same,IC50,Aurora kinase A,> 8 µM
same,IC50,Aurora kinase B,4 µM
same,IC50,[4],> 10 µM
same,IC50,[5],10 µM
same,IC50,[6],> 10 µM
same,IC50,[7],6.3 µM
same,inhibition,[8],1%
same,inhibition,[9],21%
same,inhibition,[10],4%
same,inhibition,[11],10%
same,inhibition at 3 µM,[12],-24%
same,inhibition,[13],0%
same,IC50,[14],0.275 µM
same,IC50,[15],4.34 µM
same,IC50,[16],0.016 µM
same,inhibition,[17],4%
